8 molecules from ChEMBL document CHEMBL2062467, “Design, synthesis, antimicrobial, anti-inflammatory and analgesic activity of novel isoxazolyl pyrimido[4,5-b]quinolines and isoxazolyl chromeno[2,3-d]pyrimidin-4-ones” (2012) can be followed below.

Values after ≈ are worked out from the molar mass of the structure shown.

Type in all cases: functional
The test system of one assay is Bacillus subtilis. As to the kind of experiment: Antibacterial activity against Bacillus subtilis MTCC 441 after 24 hrs by broth dilution method. Particulars: MTCC 441, 24 h. The gist of the method: (§1)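 Broth dilution MIC in autoclaved nutrient broth tubes. Test compound was dissolved in acetone, and 100 mg/mL (so in the source) was added to the first tube, then serially diluted across the tubes.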

The subject of assay [1] is Chromobacterium violaceum. In words: Antibacterial activity against Chromobacterium violaceum MTCC 2656 after 24 hrs by broth dilution method. The following applies: MTCC 2656, 24 h. In outline: as §1
On the technique in general: Broth dilution looks for growth in wells or tubes with falling amounts of substance.

For another assay, the system named is Klebsiella aerogenes. In words: Antibacterial activity against Klebsiella aerogenes MTCC 39 after 24 hrs by broth dilution method. Particulars: MTCC 39, 24 h. In outline:
as §1

Assay [2] relates to Lysinibacillus sphaericus. In words: Antibacterial activity against Bacillus sphaericus MTCC 511 after 24 hrs by broth dilution method. The following applies: MTCC 511, 24 h. In outline: as §1
In a further assay the test system is Staphylococcus aureus. As to the kind of experiment: Antibacterial activity against Staphylococcus aureus MTCC 96 after 24 hrs by broth dilution method. The following applies: MTCC 96, 24 h. The gist of the method:
as §1

For another assay, the system named is Colletotrichum truncatum. In words: Antifungal activity against Colletotrichum capsici after 72 to 96 hrs by agar cup method. In outline: (§2)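 Agar cup assay on potato dextrose agar. Plates were spread with 0.5 mL of a one-week-old fungal spore suspension, and 6 mm cups were bored into the agar. Different concentrations of compound in acetone were added to the cups. Acetone and clotrimazole served as controls. Plates were held at room temperature for 72–96 h.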

A short description of assay [3]: Antifungal activity against Verticillium dahliae after 72 to 96 hrs by agar cup method. The gist of the method:
as §2

The subject of a further assay is Pseudomonas aeruginosa. In words: Antibacterial activity against Pseudomonas aeruginosa MTCC 741 after 24 hrs by broth dilution method. The following applies: MTCC 741, 24 h. In outline: as §1
In assay [4] the test system is Rattus norvegicus. In words: Analgesic activity in Albino rat assessed as reaction time at 10 mg/kg, po after 2 hrs by Hot plate test. In outline: (§3)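 Hot plate test of central analgesia in rats, six per group, with a vehicle control group and an Indomethacin group (10 mg/kg po). Test compounds were given orally at 10 mg/kg. Reaction time was read at 0, 1 and 2 h. Values are the mean of six, ± S.E., also expressed as % increase over basal. Statistics used ANOVA/LSD; Dunnett's test vs control (P < 0.05).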
(Thermal pain tests record how soon the animal reacts.)

The next assay concerns Pythium aphanidermatum. As to the kind of experiment: Antifungal activity against Pythium aphanidermatum after 72 to 96 hrs by agar cup method. The gist of the method:
as §2

The test system of another assay is Alternaria solani. In words: Antifungal activity against Alternaria solani after 72 to 96 hrs by agar cup method. The gist of the method: as §2
The test system of the next assay is Fusarium oxysporum. As to the kind of experiment: Antifungal activity against Fusarium oxysporum after 72 to 96 hrs by agar cup method. The gist of the method:
as §2

The next assay deals with Rhizoctonia solani. In words: Antifungal activity against Rhizoctonia solani after 72 to 96 hrs by agar cup method. The gist of the method:
as §2

In assay [5] the test system is Rattus norvegicus. As to the kind of experiment: Analgesic activity in Albino rat assessed as reaction time at 10 mg/kg, po after 1 hr by Hot plate test. The gist of the method: as §3

Broadly, the MIC is the lowest concentration found to suppress growth. Low readings indicate a more susceptible organism, high ones a less susceptible organism. With `O=C(O)c1cn(C2CC2)c2cc(N3CCNCC3)c(F)cc2c1=O` [CIPROFLOXACIN], the MIC with Bacillus subtilis came to 20 µg/mL (≈ 60.4 µM); in assay [1] it was 20 µg/mL (≈ 60.4 µM); in the assay on Klebsiella aerogenes, 22 µg/mL (≈ 66.4 µM); in assay [2], 24 µg/mL (≈ 72.4 µM); in the assay on Staphylococcus aureus, 28 µg/mL (≈ 84.5 µM).

As for `COc1ccc(/C=C/c2onc(C)c2-n2c(C)nc3nc4ccccc4cc3c2=O)cc1`, the minimal inhibitory concentration (MIC) in the assay with Colletotrichum truncatum came to 16 µg/mL (≈ 37.7 µM); in the assay with Bacillus subtilis it was 18 µg/mL (≈ 42.4 µM); in assay [1] it was 16 µg/mL (≈ 37.7 µM); in [3] it was 14 µg/mL (≈ 33 µM); against Pseudomonas aeruginosa, 22 µg/mL (≈ 51.8 µM); against Klebsiella aerogenes, 20 µg/mL (≈ 47.1 µM). Moreover, the minimum inhibitory concentration (MIC) amounted to 18 µg/mL (≈ 42.4 µM) with Pythium aphanidermatum; 16 µg/mL (≈ 37.7 µM) against Alternaria solani; 22 µg/mL (≈ 51.8 µM) in [2]; 25 µg/mL (≈ 58.9 µM) in the assay with Staphylococcus aureus; 10 µg/mL (≈ 23.6 µM) in the assay with Fusarium oxysporum; 14 µg/mL (≈ 33 µM) against Rhizoctonia solani. Also, the Time turned out to be 21.4 s with Rattus norvegicus [4] and 21.7 s in the assay with Rattus norvegicus [5].

For the molecule `Cc1ccc(/C=C/c2onc(C)c2N2CN=C3Oc4ccc(Cl)cc4C=C3C2=O)cc1`, the MIC was 12 µg/mL (≈ 27.8 µM) in the assay on Colletotrichum truncatum; 14 µg/mL (≈ 32.4 µM) in the assay on Bacillus subtilis; 18 µg/mL (≈ 41.7 µM) in assay [1]; 10 µg/mL (≈ 23.2 µM) in assay [3]; 11 µg/mL (≈ 25.5 µM) with Pseudomonas aeruginosa; 18 µg/mL (≈ 41.7 µM) in the assay on Klebsiella aerogenes. The MIC against Pythium aphanidermatum worked out at 9 µg/mL (≈ 20.8 µM); in the assay on Alternaria solani it was 8 µg/mL (≈ 18.5 µM); in assay [2] it was 16 µg/mL (≈ 37 µM); against Staphylococcus aureus it was 15 µg/mL (≈ 34.7 µM); against Fusarium oxysporum it was 9 µg/mL (≈ 20.8 µM); with Rhizoctonia solani, 11 µg/mL (≈ 25.5 µM). In addition, the values for the Time in the assay with Rattus norvegicus [4] and in the assay on Rattus norvegicus [5] were 24.7 s and 19.1 s, respectively.

Regarding `Cc1noc(/C=C/c2ccccc2)c1N1CN=C2Oc3c(Br)cc(Br)cc3C=C2C1=O`, the MIC with Colletotrichum truncatum came out at 10 µg/mL (≈ 18.5 µM); with Bacillus subtilis it was 9 µg/mL (≈ 16.6 µM); in [1], 8 µg/mL (≈ 14.8 µM); in [3], 8 µg/mL (≈ 14.8 µM); against Pseudomonas aeruginosa, 6 µg/mL (≈ 11.1 µM); in the assay on Klebsiella aerogenes it was 5 µg/mL (≈ 9.24 µM). The minimum inhibitory concentration (MIC) with Pythium aphanidermatum is 8 µg/mL (≈ 14.8 µM); against Alternaria solani, 7 µg/mL (≈ 12.9 µM); in assay [2], 7 µg/mL (≈ 12.9 µM); against Staphylococcus aureus, 8 µg/mL (≈ 14.8 µM); against Fusarium oxysporum it was 9 µg/mL (≈ 16.6 µM); in the assay on Rhizoctonia solani it was 6 µg/mL (≈ 11.1 µM). For the same molecule, the Time is 23.4 s in the assay with Rattus norvegicus [4] and 23.3 s in the assay on Rattus norvegicus [5].

Take `Cc1noc(/C=C/c2ccccc2)c1-n1c(C)nc2nc3ccc(Cl)cc3cc2c1=O`: the minimum inhibitory concentration (MIC) against Colletotrichum truncatum came out at 11 µg/mL (≈ 25.6 µM); in the assay on Bacillus subtilis it was 8 µg/mL (≈ 18.7 µM); in [1], 5 µg/mL (≈ 11.7 µM); in [3] it was 9 µg/mL (≈ 21 µM); in the assay on Pseudomonas aeruginosa, 10 µg/mL (≈ 23.3 µM); against Klebsiella aerogenes, 7 µg/mL (≈ 16.3 µM). Further, the minimum inhibitory concentration (MIC) against Pythium aphanidermatum came out at 15 µg/mL (≈ 35 µM); against Alternaria solani, 10 µg/mL (≈ 23.3 µM); in [2] it was 16 µg/mL (≈ 37.3 µM); in the assay with Staphylococcus aureus, 9 µg/mL (≈ 21 µM); with Fusarium oxysporum it was 8 µg/mL (≈ 18.7 µM); against Rhizoctonia solani, 11 µg/mL (≈ 25.6 µM). The results for the Time with Rattus norvegicus [4] and in the assay on Rattus norvegicus [5] were 21.5 s and 21.2 s, respectively.

`COc1ccc(/C=C/c2onc(C)c2-n2c(C)nc3nc4ccc(Cl)cc4cc3c2=O)cc1`: the MIC against Colletotrichum truncatum was determined as 16 µg/mL (≈ 34.9 µM); in the assay with Bacillus subtilis it was 12 µg/mL (≈ 26.1 µM); in assay [1], 14 µg/mL (≈ 30.5 µM); in assay [3] it was 13 µg/mL (≈ 28.3 µM); against Pseudomonas aeruginosa, 14 µg/mL (≈ 30.5 µM); against Klebsiella aerogenes, 11 µg/mL (≈ 24 µM). Besides, the MIC in the assay on Pythium aphanidermatum was determined as 17 µg/mL (≈ 37 µM); with Alternaria solani, 12 µg/mL (≈ 26.1 µM); in [2], 10 µg/mL (≈ 21.8 µM); against Staphylococcus aureus, 13 µg/mL (≈ 28.3 µM); in the assay with Fusarium oxysporum, 11 µg/mL (≈ 24 µM); against Rhizoctonia solani, 14 µg/mL (≈ 30.5 µM). In addition, the Time with Rattus norvegicus [4] worked out at 22.6 s; in the assay on Rattus norvegicus [5], 25.1 s.

On to `Cc1noc(/C=C/c2ccccc2)c1-n1c(C)nc2nc3ccccc3cc2c1=O`, for which the minimum inhibitory concentration (MIC) with Colletotrichum truncatum is 15 µg/mL (≈ 38 µM); in the assay with Bacillus subtilis, 20 µg/mL (≈ 50.7 µM); in [1], 20 µg/mL (≈ 50.7 µM); in [3], 14 µg/mL (≈ 35.5 µM); against Pseudomonas aeruginosa it was 24 µg/mL (≈ 60.8 µM); against Klebsiella aerogenes, 20 µg/mL (≈ 50.7 µM). Besides, the MIC stood at 18 µg/mL (≈ 45.6 µM) against Pythium aphanidermatum; 10 µg/mL (≈ 25.4 µM) in the assay on Alternaria solani; 22 µg/mL (≈ 55.8 µM) in assay [2]; 20 µg/mL (≈ 50.7 µM) against Staphylococcus aureus; 16 µg/mL (≈ 40.6 µM) with Fusarium oxysporum; 12 µg/mL (≈ 30.4 µM) in the assay on Rhizoctonia solani. Moreover, the Time with Rattus norvegicus [4] was 16.5 s; with Rattus norvegicus [5] it was 14.8 s.

Turning to `Cc1ccc(/C=C/c2onc(C)c2-n2c(C)nc3nc4ccccc4cc3c2=O)cc1`, the MIC against Colletotrichum truncatum worked out at 18 µg/mL (≈ 44.1 µM); against Bacillus subtilis, 19 µg/mL (≈ 46.5 µM); in [1] it was 15 µg/mL (≈ 36.7 µM); in assay [3], 12 µg/mL (≈ 29.4 µM); against Pseudomonas aeruginosa, 23 µg/mL (≈ 56.3 µM); against Klebsiella aerogenes, 18 µg/mL (≈ 44.1 µM). Further, the minimum inhibitory concentration (MIC) in the assay on Pythium aphanidermatum came out at 15 µg/mL (≈ 36.7 µM); against Alternaria solani it was 10 µg/mL (≈ 24.5 µM); in assay [2] it was 23 µg/mL (≈ 56.3 µM); against Staphylococcus aureus it was 25 µg/mL (≈ 61.2 µM); with Fusarium oxysporum it was 12 µg/mL (≈ 29.4 µM); against Rhizoctonia solani, 14 µg/mL (≈ 34.3 µM). Moreover, the Time with Rattus norvegicus [4] came to 21.1 s; with Rattus norvegicus [5], 21.3 s.
